The list is not random: actives were taken first. Their share in the collection is about 0.64%.
TNAP act hi DEA – TNAP activators at high phosphate acceptor level, primary screen, biochemical, luminescence, uHTS; Alkaline phosphatase, tissue-nonspecific isozyme (Homo sapiens), P05186; purified TNAP, CDP-star luminescence, 1 M DEA, 30 min; hits give high values; 0 = EDTA background, 1 = DMSO-only activity; activation factor at 20 µM; 200,000 tested, under 10 active;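 active means activation factor at least 2 at 20 µM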
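Dosing: 20 µM single point. System: human TNAP. Amount: TNAP 1/800 final. Incubation: 30 min, room temperature. Read-out: TNAP activation factor scaled between EDTA and DMSO control wells. Signal: luminescence from CDP-star hydrolysis. Medium: 1 M DEA, pH 9.8, Mg2+, Zn2+. Control set: EDTA negative control, DMSO positive control.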
TNAP inh hi DEA – human TNAP enzyme inhibitors, primary screen, biochemical, luminescent, high phosphate acceptor level, uHTS; Alkaline phosphatase, tissue-nonspecific isozyme (Homo sapiens), P05186; purified TNAP, CDP-star luminescence, 1 M DEA; inhibition, % at 20 µM; actives 0.03% (n = 200,000); AID 1135, 2008;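 active means over 50% inhibition of tissue-nonspecific alkaline phosphatase at 20 µM in the single-dose screen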
PMI act – activators of human PMI, primary screen, biochemical, fluorescence intensity, near-Km mannose 6-phosphate | Mannose-6-phosphate isomerase (Homo sapiens), P34949 | purified human PMI, coupled resazurin fluorescence, 20 min; hits give high values; 1 = vehicle control, 0 substrate-free wells | activation factor at 20 µM | actives 0.005% (n = 190,000);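 active means activation factor of 2 or more at 20 µM, relative to plate controls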
Target sequence (P34949 whole entry, looked up): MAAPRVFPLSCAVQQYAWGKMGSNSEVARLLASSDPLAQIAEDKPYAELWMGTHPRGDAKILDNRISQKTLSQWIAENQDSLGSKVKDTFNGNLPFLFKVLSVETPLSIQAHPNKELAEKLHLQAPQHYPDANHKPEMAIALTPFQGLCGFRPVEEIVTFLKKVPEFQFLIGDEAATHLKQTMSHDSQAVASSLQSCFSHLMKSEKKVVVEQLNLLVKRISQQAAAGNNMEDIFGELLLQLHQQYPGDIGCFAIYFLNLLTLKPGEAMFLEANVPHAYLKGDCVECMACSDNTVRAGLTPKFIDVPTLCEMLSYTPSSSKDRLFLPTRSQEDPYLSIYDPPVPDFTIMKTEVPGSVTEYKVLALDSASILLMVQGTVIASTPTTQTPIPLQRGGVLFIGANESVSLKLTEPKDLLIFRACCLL
TNAP inh noacc – human TNAP enzyme inhibitors, primary screen, biochemical, luminescent, no phosphate acceptor, uHTS; purified TNAP, CDP-star luminescence, 30 min; actives 0.26% (n = 200,000); Alkaline phosphatase, tissue-nonspecific isozyme (Homo sapiens), P05186; inhibition, % at 20 µM; AID 1012, 2008;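 active means tissue-nonspecific alkaline phosphatase inhibition above about 50% at 20 µM in the single-dose screen, limit read from the data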
PMI act hi M6P – human PMI activators, high substrate, primary screen, biochemical, fluorescence intensity, near-saturating mannose 6-phosphate; Mannose-6-phosphate isomerase (Homo sapiens), P34949; coupled PMI enzyme assay, resazurin fluorescence, 20 min; hits give high values; 1 = untreated enzyme, 0 = substrate-free blank; activation factor at 20 µM; actives 0.34% (n = 190,000);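 active means activation factor of 2 or more at 20 µM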
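Technique: Diaphorase-driven resazurin-to-resorufin fluorescence, excitation 544, emission 590 nm | Assay system: Human PMI in coupled enzyme assay | Times: Enzyme reaction with compound 20 min at room temperature | Medium: HEPES-buffered pH 7.4 with magnesium and detergent | Reagent: Mannose-6-phosphate 1.0 mM (near-saturating) plus 0.22 mM NADP+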
Each line names hits and unclear results; the compound was inactive in the other large screens.

O=C1CCCC2=C1C(c1ccncc1)n1c(nc3ccccc31)N2 (stereo not drawn)	none
O=C(CSc1ncn[nH]1)Nc1nc(-c2ccccc2)ns1	TNAP inh noacc 76
COc1ccc(-c2nc3n(n2)C(=O)CC(c2ccco2)S3)cc1 (stereo not drawn)	TNAP inh noacc 76
CCCCc1c(C)nc2ccc(C)cc2c1SCCC(=O)O	none
CC(C)c1ccc(C(=O)CSc2n[nH]c(-c3ccncc3)n2)cc1	none
O=C(c1ccco1)N1CCN(Cc2cn[nH]c2-c2ccc(F)cc2F)CC1	TNAP inh noacc 78
CSc1ccc(/C=N/Nc2ccc(Cl)c(C(=O)O)c2)cc1	PMI act hi M6P 2.4
O=C(Cc1n[nH]c(=O)[nH]c1=O)N/N=C/c1cccc(O)c1	none
COc1ccc(N=Nc2nc3cc(Br)c(Br)cc3n2C)c(OC)c1	PMI act hi M6P 2.1
Cc1cccc(N/N=C/c2ccccc2O)c1	PMI act hi M6P 2.8
Cc1ccc(-c2cc(C(=O)N/N=C/c3c(C)nn(-c4ccccc4)c3C)[nH]n2)cc1	TNAP inh noacc 83
CC/C(=N/Nc1ccccc1Cl)c1cnnc(-c2ccccc2)n1	PMI act hi M6P 2.1
COc1ccc(C)cc1NC(=O)N1CCCc2ccccc21	none
Cc1nnc2c3cnn(-c4ccc(Cl)cc4)c3ncn12	TNAP inh noacc 67
NC(=O)C(c1ccccn1)c1ncc(C(F)(F)F)cc1Cl (stereo not drawn)	none
Nc1ccccc1SCc1cn2ccccc2n1	none
COc1cc(/C=C2/C(=O)ON=C2c2ccccc2)ccc1O	TNAP inh noacc 52
Cc1nnc(SC(C)C)n(N)c1=O	none
COc1ccc(-c2nc(SCc3ccccc3)n(S(C)(=O)=O)n2)cc1	TNAP inh noacc 62
CNc1c(C(=O)O)ccc2c1C(=O)c1ccccc1C2=O	none
O=C(c1cc(-c2ccccc2)n[nH]1)N1CCc2c([nH]c3ccccc23)C1c1ccccn1 (stereo not drawn)	TNAP inh noacc 62
COc1cc(/C=N/Nc2ccc(Cl)c(C(=O)O)c2)ccc1OC(=O)c1ccco1	none
O=c1[nH]c2cc(Cl)ccc2n1-c1ccccc1	TNAP inh noacc 69
COc1ccc(CNc2nc3ccccc3n2C)c(OC)c1	none
Cn1ccc(=S)c2ccccc21	PMI act hi M6P 2.2
Clc1ccc(C2CC(c3ccco3)n3ncnc3N2)cc1Cl (stereo not drawn)	none
Cc1nc2nc(-c3ccccc3)cn2nc1C	none
O=C(Nc1ccc2c(c1)OCO2)c1cc2n(n1)C(C(F)(F)F)CC(c1ccccc1)N2 (stereo not drawn)	none
Cc1nc2cc(C(=O)OCC(=O)NC34CC5CC(CC(C5)C3)C4)ccc2n1-c1ccccc1	none
COc1ccc(C(=O)N2CCN(Cc3cn[nH]c3-c3ccc(OC)cc3F)CC2)cc1	TNAP inh noacc 82
CC(=O)c1c(C)[nH]c(C(=O)CSc2nc3ccccc3c(=O)n2CCCO)c1C	none
COC(=O)c1ccccc1NC(=O)CSc1n[nH]c(C)n1	none
C/C(=N\NC(=S)NCc1ccccc1)c1ccc2ccccc2c1OC(F)F	none
CN(C)c1nc(N)nc(CSc2nnnn2-c2ccc(F)cc2)n1	none
COc1ccc(N/N=C(/C)c2cnnc(-c3ccccc3)n2)cc1	PMI act hi M6P 2.4
COc1cccc(C(=O)N2CCN(Cc3cn[nH]c3-c3ccc(F)cc3F)CC2)c1	TNAP inh noacc 65
COc1ccc(-c2[nH]ncc2CN2C[C@@H]3CCC[C@H]2C3)c(F)c1	TNAP inh noacc 76
Cc1nn(-c2ccccc2)c(C)c1/C=N/NC(=O)c1cc(C(C)(C)C)[nH]n1	none
Cc1ccc(N/N=C(\C#N)C(N)=S)cc1C	PMI act hi M6P 2.1
Cn1c(=S)n(C)c2ccccc21	none
CCOC(=O)c1sc(NC(=O)CSc2n[nH]c(-c3ccccc3)n2)c(C#N)c1C	TNAP inh noacc 76

Compound activity from PubChem BioAssay.
